Results from ChEMBL document CHEMBL1759958, “Disassembly of preformed amyloid beta fibrils by small organofluorine molecules” (Bioorg Med Chem Lett, 2011).
Active and inactive are the calls of the source. The calls are words filed in the database; no cut-off is given here.

How the values were obtained:
[1] = Induction of disassembly of preformed amyloid beta (1 to 40) fibrils assessed as decrease in fibril amount at 10:1 compound to amyloid beta ratio by thioflavin T fluorescence method
Method in brief: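 Aβ1-40 fibrils were grown at 100 μM final in 10 mM HEPES/100 mM NaCl, pH 7.4, at 37°C with 77 rpm shaking until THT saturation. Compound was added from 0.15 M DMSO stock, vortexed and re-incubated under the same conditions, then sampled periodically into 5 μM ThT (glycine-NaOH, pH 8.5). Read at ex 430/em 484 nm, ThT background subtracted, normalized to Aβ-only control; 3–4 parallel runs, mean ± SD.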

[2] = Induction of disassembly of preformed amyloid beta (1 to 40) fibrils assessed as disaggregated fibrils at 10:1 compound to amyloid beta ratio for 4 days by fourier-transform infrared spectroscopy
Method in brief: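 Preformed Aβ1-40 fibrils (100 μM, HEPES pH 7.4, grown at 37°C with 77 rpm shaking to THT saturation) were exposed to compound added from DMSO stock and re-incubated at 37°C with shaking. For FTIR, 20 μl aliquots were lyophilized and mixed with 0.2 g solid KBr.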

[3] = Induction of disassembly of preformed amyloid beta (1 to 40) fibrils assessed as disaggregated fibrils at 10:1 compound to amyloid beta ratio for 4 days by atomic force microscopy
Method in brief: (§1)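 Synthetic Aβ1-40 dissolved in 100 mM NaOH, diluted to 100 μM in 10 mM HEPES (100 mM NaCl, 0.02% NaN3, pH 7.4), grown at 37°C with shaking (77 rpm) until ThT saturation. Compound added from 0.15 M DMSO stock at 10:1 molar ratio, vortexed 30 s, re-incubated 37°C shaking. Aliquots of 2-5 μL spotted on fresh mica for 30-60 s, water-rinsed, air-dried. Imaged by non-contact AFM.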

[4] = Induction of disassembly of preformed amyloid beta (1 to 40) fibrils assessed as disaggregated fibrils at 10:1 compound to amyloid beta ratio for 1 day by atomic force microscopy; method in brief: as §1
[5] = Induction of disassembly of preformed amyloid beta (1 to 40) fibrils assessed as disaggregated fibrils at 10:1 compound to amyloid beta ratio for 6 days by atomic force microscopy; method in brief: as §1
[6] = Induction of disassembly of preformed amyloid beta (1 to 40) fibrils assessed as disaggregated fibrils at 10:1 compound to amyloid beta ratio by atomic force microscopy; conditions: TDE = time-dependent effect; method in brief: as §1

Compound	Activity [1]	Activity [2]	further results
CCOC(=O)C(O)(c1c[nH]c2ccccc12)C(F)(F)F (racemic)	Active		
CCOC(=O)C(O)(c1c[nH]c2ccc(C)cc12)C(F)(F)F (racemic)	Active		
CCOC(=O)C(O)(c1c[nH]c2ccc(Cl)cc12)C(F)(F)F (racemic)	Active	Active	
CCOC(=O)[C@@](O)(c1c[nH]c2ccc(I)cc12)C(F)(F)F	Active	Active	Activity [3]: Active
CCOC(=O)C(O)(c1c[nH]c2ccc(I)cc12)C(F)(F)F (racemic)	Active		
CCOC(=O)C(O)(c1c(C)n(C)c2ccccc12)C(F)(F)F (racemic)	Active		
CCOC(=O)[C@](O)(c1c[nH]c2ccc(I)cc12)C(F)(F)F	Active	Active	Activity [3]: Active; Activity [4]: Active; Activity [5]: Active; Activity [6]: tde
CCOC(=O)C(O)(c1c(C)[nH]c2ccc(C(=O)OC)cc12)C(F)(F)F (racemic)	Active	Active	
CCOC(=O)[C@@](O)(c1c[nH]c2ccc(Br)cc12)C(F)(F)F	Active	Active	
COc1ccc2[nH]cc(CCNC(C)=O)c2c1	Active	Active	

Second part, led by results:

Activity [1]	Activity [2]	Compound	further results
Active	Active	CCOC(=O)C(O)(c1c[nH]c2ccc(Br)cc12)C(F)(F)F (racemic)	
Active	Active	CCOC(=O)[C@](O)(c1c[nH]c2ccc(Cl)cc12)C(F)(F)F	
Active		CCOC(=O)C(O)(c1c(C)[nH]c2ccc(OC)cc12)C(F)(F)F (racemic)	
Active	Active	CCOC(=O)[C@@](O)(c1c[nH]c2ccc(Cl)cc12)C(F)(F)F	Activity [3]: Active
Active		CCOC(=O)C(O)(c1c(C)[nH]c2ccc(C)cc12)C(F)(F)F (racemic)	
Active	Active	CCOC(=O)[C@](O)(c1c[nH]c2ccc(Br)cc12)C(F)(F)F	
